Laboratory results: ChEMBL document CHEMBL3425433, “Discovery of bicyclic pyrazoles as class III histone deacetylase SIRT1 and SIRT2 inhibitors” (Bioorg Med Chem Lett, 2015)

Biological target: T1, NAD-dependent protein deacetylase sirtuin-1 (Homo sapiens) (UniProt Q96EB6)
T1 sequence (whole entry): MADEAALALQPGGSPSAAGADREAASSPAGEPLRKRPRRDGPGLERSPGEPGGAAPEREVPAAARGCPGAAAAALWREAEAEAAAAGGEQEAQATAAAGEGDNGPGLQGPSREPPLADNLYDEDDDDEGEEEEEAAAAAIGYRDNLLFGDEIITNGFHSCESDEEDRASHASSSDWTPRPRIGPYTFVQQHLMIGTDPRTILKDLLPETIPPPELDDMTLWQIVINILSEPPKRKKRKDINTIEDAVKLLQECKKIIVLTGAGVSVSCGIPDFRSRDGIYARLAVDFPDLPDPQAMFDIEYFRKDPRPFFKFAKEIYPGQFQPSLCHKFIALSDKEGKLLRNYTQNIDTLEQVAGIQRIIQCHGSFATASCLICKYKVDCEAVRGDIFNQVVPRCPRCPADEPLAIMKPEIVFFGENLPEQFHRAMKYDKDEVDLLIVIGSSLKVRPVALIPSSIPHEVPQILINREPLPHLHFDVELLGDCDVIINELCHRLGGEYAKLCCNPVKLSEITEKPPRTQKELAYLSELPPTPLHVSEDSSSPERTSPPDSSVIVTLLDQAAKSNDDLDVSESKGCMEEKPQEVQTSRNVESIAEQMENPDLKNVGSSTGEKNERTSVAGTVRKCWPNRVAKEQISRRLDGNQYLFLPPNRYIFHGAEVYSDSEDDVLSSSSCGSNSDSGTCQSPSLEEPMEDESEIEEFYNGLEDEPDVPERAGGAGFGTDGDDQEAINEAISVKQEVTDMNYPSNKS
Experiment: Inhibition of SIRT1-mediated endogenous p53 deacetylase activity in human Namalwa cells assessed as concentration required to […] to twice the basal level after 3 hrs by ELISA
Format: cell-based
Summary of the method: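 Namalwa cells, 50,000/well, were exposed 3 h at 37 °C, 5% CO2, to 0.005–50 µM final (0.95% DMSO). Lysates were ELISA-captured on anti-p53 (DO-1), probed overnight with anti-acetyl-Lys382-p53, then HRP conjugate and Amplex Red (15 min; ex 550/em 610 nm). IC2xB is the concentration doubling basal (lowest) fluorescence. Means of three experiments.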

INH: 0.6 µM
SMILES: NC(=O)C1CCCc2c1[nH]c1ccc(Cl)cc21 (racemic)
